In article PMC3286593 (Cancer Chemotherapy and Pharmacology, 2011):

Key:
[1] = tested on: patients with advanced solid malignancies; assay: Dose delays, dose reductions and relative dose intensity; type: in vivo, human; settings: for Cycles with dose reductions: Schedule 2/1
Procedure, shortened: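 Grade 3/4 toxicity attributed to either drug allowed intra-patient dose reduction at the investigator's discretion, up to 2 reductions per drug. […] Relative dose intensity was actual/intended dose intensity. Results were summarised descriptively per cycle and per patient.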

[2] = tested on: NSCLC NCI-H460 xenograft models; settings: cited from earlier work
[3] = tested on: patients with advanced solid malignancies; assay: Phase I 3 + 3 dose escalation: MTD and dose-limiting toxicities; type: in vivo, human; settings: for Pemetrexed dose at MTD: q3w; for MTD of sunitinib: with pemetrexed 500 mg/m^2 q3w
Procedure, shortened: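 Open-label multicentre 3 + 3 escalation. […] A DLT was a grade 3/4 drug-related toxicity in cycle 1 (NCI CTCAE v3.0). MTD was the highest dose with 0/3 or ≤1/6 DLTs.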

[4] = tested on: VEGFR and PDGFR phosphorylation; settings: cited from earlier work
[5] = tested on: NSCLC; settings: single-agent sunitinib on Schedule 4/2; cited from earlier work
[6] = tested on: patients with advanced solid malignancies; assay: Safety: adverse events; type: in vivo, human
[7] = NSCLC expansion cohort (n = 15)

Nc1nc2[nH]cc(CCc3ccc(C(=O)N[C@@H](CCC(=O)O)C(=O)O)cc3)c2c(=O)[nH]1 [pemetrexed]
Patients with a pemetrexed dose delay ([1]; CDD schedule MTD): 12 patients
Patients with a pemetrexed dose reduction to 400 mg/m^2 ([1]; CDD schedule MTD): 6 patients
Cycles with pemetrexed dose reduction ([1]; NSCLC expansion cohort): 6 cycles
Patients with at least one pemetrexed dose reduction to 400 mg/m^2 ([1]; NSCLC expansion cohort): 3 patients
Cycles with dose reductions [1]: 3 cycles
Cycles with pemetrexed dose reduction ([1]; original CDD schedule MTD): 13 cycles
Effect on antitumor activity of sunitinib [2]: enhanced its antitumor activity
Pemetrexed dose at MTD ([3]; with sunitinib 37.5 mg/day CDD schedule): 500 mg/m^2
Pemetrexed dose at MTD ([3]; with sunitinib 50 mg/day Schedule 2/1): 500 mg/m^2

CCN(CC)CCNC(=O)c1c(C)[nH]c(/C=C2\C(=O)Nc3ccc(F)cc32)c1C [sunitinib]
Target plasma concentrations required to inhibit VEGFR and PDGFR phosphorylation [4]: 50 to 100 ng/mL
ORR [5]: 11.1%
Patients with a sunitinib dose reduction to 25 mg ([1]; CDD schedule MTD): 12 patients
Patients with at least one sunitinib dose delay ([1]; CDD schedule MTD): 12 patients
Patients who discontinued sunitinib due to AEs ([1]; CDD schedule MTD, abdominal pain, seizure, thrombocytopenia): Three
Cycles with sunitinib dose reductions [1, 7]: 22 cycles
Patients with at least one sunitinib dose reduction to 25 mg [1, 7]: 7 patients
Cycles with dose reductions [1]: 6 cycles
Cycles with sunitinib dose reductions ([1]; original CDD schedule MTD cohort (n = 7)): 23 cycles
Tumor growth [2]: decreased tumor growth
MTD of sunitinib ([3]; CDD schedule): 37.5 mg/day
MTD of sunitinib ([3]; Schedule 2/1): 50 mg/day
Serious AEs considered related to sunitinib treatment ([6]; CDD schedule at the MTD, one event of each in separate patients): febrile neutropenia (DLT), pancreatitis, pain, gastroenteritis, and muscular weakness
Serious AEs considered related to sunitinib treatment ([6]; Schedule 2/1, all n = 1): febrile neutropenia (DLT), tumor perforation, and pyrexia
